Results: paper PMC3355950 (The Journal of Neuroscience, 2012)
≈ marks a conversion by molar mass, not a printed value.

How the values were obtained:
GluN1/2A-(2D D1) = GluN1/2A-(2D D1) (Rattus norvegicus, UniProt P35439+Q00959, A414R/D421P/DELINS438-452SQLNRTHSPPPDAPRPE/E427G/E790M/G786D/I408V/I422A/K454R/K466R/K472G/L425I/M788I/N404Q/N432D/N490D/N491G/P770R/Q766H/Q774P/R469H/S407T/S468A/S538A/T426S/T433S/T474S/T793R/T797S/V409A/V430I/V471I/V489I/V501F/V506D/V509I/V521I/V783L); assay: Two-electrode voltage-clamp recordings, Xenopus oocytes; format: cell-based; conditions: 100 μM glutamate plus 30 μM glycine
GluN1/GluN2A V783A = GluN1/GluN2A V783A (Rattus norvegicus, UniProt P35439+Q00959, V783A); assay: as above; format: cell-based; conditions: 100 μM glutamate + 3 μM glycine
[1] = Maximum solubility in extracellular oocyte recording solution; format: physicochemical; conditions: aqueous buffer
GluN1/GluN2A L777A = GluN1/GluN2A L777A (Rattus norvegicus, UniProt P35439+Q00959, L777A); assay: Two-electrode voltage-clamp recordings, Xenopus oocytes; format: cell-based; conditions: 100 μM glutamate + 3 μM glycine
GluN1/GluN2A V783L = GluN1/GluN2A V783L (Rattus norvegicus, UniProt P35439+Q00959, V783L); assay: as above; format: cell-based
GluN1/GluN2A V783W = GluN1/GluN2A V783W (Rattus norvegicus, UniProt P35439+Q00959, V783W); assay: as above; format: cell-based; conditions: 100 μM glutamate + 3 μM glycine
[2] = biological target: GluN1 I519A co-expressed with GluN2A (Rattus norvegicus, UniProt P35439+Q00959, I519A); assay: as above; format: cell-based; conditions: 100 μM glutamate + 3 μM glycine
GluN1/GluN2A V783D = GluN1/GluN2A V783D (Rattus norvegicus, UniProt P35439+Q00959, V783D); assay: as above; format: cell-based; conditions: 100 μM glutamate + 3 μM glycine
GluN1/GluN2B L783F+F784V = GluN1/GluN2B L783F+F784V (Rattus norvegicus, UniProt P35439+Q00960, F784V/L783F); assay: as above; format: cell-based
Chain of GluN1/GluN2B L783F+F784V (Q00960 27-1482 L783F/F784V, other chains not shown): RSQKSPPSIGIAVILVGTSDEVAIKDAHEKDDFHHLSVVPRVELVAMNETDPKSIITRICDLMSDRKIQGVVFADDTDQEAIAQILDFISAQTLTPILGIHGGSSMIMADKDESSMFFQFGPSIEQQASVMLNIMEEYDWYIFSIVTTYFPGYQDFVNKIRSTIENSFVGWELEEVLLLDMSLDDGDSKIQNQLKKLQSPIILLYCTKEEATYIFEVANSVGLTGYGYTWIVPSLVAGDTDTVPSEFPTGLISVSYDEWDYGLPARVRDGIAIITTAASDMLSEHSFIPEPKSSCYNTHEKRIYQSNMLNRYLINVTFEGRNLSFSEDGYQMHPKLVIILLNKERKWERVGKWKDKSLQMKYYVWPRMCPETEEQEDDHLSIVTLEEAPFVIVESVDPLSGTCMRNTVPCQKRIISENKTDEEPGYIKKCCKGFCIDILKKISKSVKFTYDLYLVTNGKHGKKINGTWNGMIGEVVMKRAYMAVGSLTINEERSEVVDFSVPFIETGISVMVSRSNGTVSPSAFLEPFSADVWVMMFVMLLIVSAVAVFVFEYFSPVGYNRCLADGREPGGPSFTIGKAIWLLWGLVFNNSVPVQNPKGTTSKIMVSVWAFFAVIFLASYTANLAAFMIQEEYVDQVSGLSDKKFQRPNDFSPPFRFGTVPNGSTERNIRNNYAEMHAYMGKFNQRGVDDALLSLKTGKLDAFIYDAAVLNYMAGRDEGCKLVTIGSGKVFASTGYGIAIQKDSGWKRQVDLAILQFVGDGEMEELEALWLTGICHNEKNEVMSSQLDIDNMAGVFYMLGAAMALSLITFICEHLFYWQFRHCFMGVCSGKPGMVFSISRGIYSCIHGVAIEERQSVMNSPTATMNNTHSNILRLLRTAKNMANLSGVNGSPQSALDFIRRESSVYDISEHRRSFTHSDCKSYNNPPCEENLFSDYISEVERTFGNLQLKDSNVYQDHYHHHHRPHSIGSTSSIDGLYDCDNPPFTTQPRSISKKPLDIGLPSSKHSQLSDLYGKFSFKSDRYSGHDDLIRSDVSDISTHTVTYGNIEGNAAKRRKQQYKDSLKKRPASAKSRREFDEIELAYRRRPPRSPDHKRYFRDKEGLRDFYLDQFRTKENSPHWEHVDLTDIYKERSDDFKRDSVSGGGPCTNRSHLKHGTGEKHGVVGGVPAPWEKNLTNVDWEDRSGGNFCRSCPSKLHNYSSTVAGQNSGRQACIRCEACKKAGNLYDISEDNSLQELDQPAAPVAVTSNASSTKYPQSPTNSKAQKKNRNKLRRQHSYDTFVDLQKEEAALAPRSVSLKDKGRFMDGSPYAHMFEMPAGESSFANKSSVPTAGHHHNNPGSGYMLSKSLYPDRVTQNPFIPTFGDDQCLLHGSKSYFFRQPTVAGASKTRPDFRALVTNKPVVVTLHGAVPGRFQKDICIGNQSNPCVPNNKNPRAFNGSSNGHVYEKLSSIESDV

GluN1/GluN2B F784V = GluN1/GluN2B F784V (Rattus norvegicus, UniProt P35439+Q00960, F784V); assay: as above; format: cell-based
Chain of GluN1/GluN2B F784V (Q00960 27-1482 F784V, other chains not shown): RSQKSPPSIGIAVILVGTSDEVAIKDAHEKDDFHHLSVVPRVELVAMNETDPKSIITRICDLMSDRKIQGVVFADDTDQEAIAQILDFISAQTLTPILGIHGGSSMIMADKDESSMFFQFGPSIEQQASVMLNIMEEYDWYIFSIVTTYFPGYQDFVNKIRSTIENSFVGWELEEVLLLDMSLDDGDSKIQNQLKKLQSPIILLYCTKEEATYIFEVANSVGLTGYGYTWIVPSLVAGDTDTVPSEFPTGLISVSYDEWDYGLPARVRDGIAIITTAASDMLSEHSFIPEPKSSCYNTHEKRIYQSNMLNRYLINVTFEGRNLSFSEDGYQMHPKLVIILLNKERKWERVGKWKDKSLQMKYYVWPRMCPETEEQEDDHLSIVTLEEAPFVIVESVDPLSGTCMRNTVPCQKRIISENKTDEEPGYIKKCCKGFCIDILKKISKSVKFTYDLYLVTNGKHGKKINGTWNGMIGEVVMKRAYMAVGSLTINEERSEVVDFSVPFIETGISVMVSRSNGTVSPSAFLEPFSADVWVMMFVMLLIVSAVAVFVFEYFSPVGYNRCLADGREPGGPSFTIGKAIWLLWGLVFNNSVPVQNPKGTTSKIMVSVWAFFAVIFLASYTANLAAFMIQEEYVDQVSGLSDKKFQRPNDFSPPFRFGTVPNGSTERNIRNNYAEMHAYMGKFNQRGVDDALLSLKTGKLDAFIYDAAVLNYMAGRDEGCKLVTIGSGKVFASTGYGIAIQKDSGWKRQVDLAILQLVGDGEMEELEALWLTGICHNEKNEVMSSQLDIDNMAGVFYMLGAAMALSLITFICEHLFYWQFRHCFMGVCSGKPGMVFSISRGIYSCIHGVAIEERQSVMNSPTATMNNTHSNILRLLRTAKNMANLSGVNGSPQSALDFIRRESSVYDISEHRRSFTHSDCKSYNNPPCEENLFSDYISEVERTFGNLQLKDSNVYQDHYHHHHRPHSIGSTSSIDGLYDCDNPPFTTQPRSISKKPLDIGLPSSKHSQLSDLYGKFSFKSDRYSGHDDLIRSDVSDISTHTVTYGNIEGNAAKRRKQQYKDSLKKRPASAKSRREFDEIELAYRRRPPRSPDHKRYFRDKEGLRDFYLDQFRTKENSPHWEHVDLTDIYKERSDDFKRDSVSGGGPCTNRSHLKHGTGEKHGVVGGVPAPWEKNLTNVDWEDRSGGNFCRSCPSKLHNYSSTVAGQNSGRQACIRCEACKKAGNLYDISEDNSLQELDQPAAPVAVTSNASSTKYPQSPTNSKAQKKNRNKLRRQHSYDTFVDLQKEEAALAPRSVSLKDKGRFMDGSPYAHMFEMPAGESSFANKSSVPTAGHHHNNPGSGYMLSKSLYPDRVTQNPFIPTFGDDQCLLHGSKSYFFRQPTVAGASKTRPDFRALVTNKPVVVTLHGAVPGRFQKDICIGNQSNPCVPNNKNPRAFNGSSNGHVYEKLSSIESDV

GluN1/2A-(2D M1M2M3) = GluN1/2A-(2D M1M2M3) (Rattus norvegicus, UniProt P35439+Q00959, A555P/A572T/A593R/A604S/F553Y/F579L/F658Y/G610A/H595G/I567T/I571V/K590T/K623R/L565C/N587S/P597S/Q620E/S556A/S569V/S598T/S632L/V575I); assay: as above; format: cell-based; conditions: 100 μM glutamate plus 30 μM glycine; vs GluN1/GluN2A
GluN1/2A-(2D S1) = GluN1/2A-(2D S1) (Rattus norvegicus, UniProt P35439+Q00959, A414R/D421P/DELINS438-452SQLNRTHSPPPDAPRPE/E427G/I408V/I422A/K454R/K466R/K472G/L425I/N404Q/N432D/N490D/N491G/R469H/S407T/S468A/S538A/T426S/T433S/T474S/V409A/V430I/V471I/V489I/V501F/V506D/V509I/V521I); assay: Two-electrode voltage-clamp recordings, Xenopus oocytes; format: cell-based; conditions: 100 μM glutamate + 3 μM glycine
In short: (§1)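 cRNA from linearized constructs injected into female Xenopus laevis oocytes. Two-electrode voltage clamp done 3–4 d later at 23°C, holding at −40 mV, in 90 NaCl, 1 KCl, 10 HEPES, 0.5 BaCl₂, 0.01 EDTA (mM), pH 7.4. […] Max inhibition is (control − residual at saturating compound)/control.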

GluN1/GluN2A M788I = GluN1/GluN2A M788I (Rattus norvegicus, UniProt P35439+Q00959, M788I); assay: Two-electrode voltage-clamp recordings, Xenopus oocytes; format: cell-based; conditions: 100 μM glutamate + 3 μM glycine
GluN1/GluN2A V783T = GluN1/GluN2A V783T (Rattus norvegicus, UniProt P35439+Q00959, V783T); assay: as above; format: cell-based; conditions: 100 μM glutamate + 3 μM glycine
GluN1/2A-ΔATD = GluN1/2A-ΔATD (Rattus norvegicus, UniProt P35439+Q00959); assay: as above; format: cell-based; conditions: 100 μM glutamate plus 30 μM glycine; vs GluN1/GluN2A
GluN1/GluN2D = GluN1/GluN2D (Rattus norvegicus, UniProt P35439+Q62645); assay: Two-electrode voltage-clamp recordings, Xenopus oocytes; format: cell-based; conditions: 100 μM glutamate + 3 μM glycine; N.E. = no effect at 10 μM TCN-201
In short: as §1

GluN1/GluN2A L780A = GluN1/GluN2A L780A (Rattus norvegicus, UniProt P35439+Q00959, L780A); assay: Two-electrode voltage-clamp recordings, Xenopus oocytes; format: cell-based; conditions: 100 μM glutamate + 3 μM glycine
GluN1/2D-(2A S1) = GluN1/2D-(2A S1) (Rattus norvegicus, UniProt P35439+Q62645, A432V/A445I/A493S/A563S/D455N/D515N/D531V/DELINS461-477KFVKINNSTNEGMNV/F526V/G450E/G497K/G516N/H494R/I448L/I453V/I496V/I514V/I534V/I546V/P444D/R437A/R479K/R491K/S449T/S456T/S499T/T430S/V431I); assay: Two-electrode voltage-clamp recordings, Xenopus oocytes; format: cell-based; conditions: 100 μM glutamate + 3 μM glycine; N.E. = no effect at 10 μM TCN-201
In short: as §1

GluN1/2A-(2D ATD) = GluN1/2A-(2D ATD) (Rattus norvegicus, UniProt P35439+Q00959+Q62645, A388P/C399P/D398Q/D403T/E353D/E371T/E400V/G345N/H358N/H387Y/K346R/K368R/K374V/K377S/K394G/L348Y/N367T/N380Q/N404Q/P391S/P401D/Q356L/R360S/R386K/S384R/S395R/S397L/T351N/V365S/V389L/Y355F); assay: Two-electrode voltage-clamp recordings, Xenopus oocytes; format: cell-based; conditions: 100 μM glutamate plus 30 μM glycine; vs GluN1/GluN2A
[3] = 100 μM glutamate + 3 μM glycine

- Inhibition by 3 μM TCN-201 (GluN1/2A-(2D D1)): eliminated TCN-201 inhibition
- TCN-201 activity Max. % inhibition (GluN1/GluN2A V783A): 91 ± 2%
- TCN-201 activity nH (GluN1/GluN2A V783A): 1.1
- solubility [1]: 18 µM (≈ 8.31 µg/mL)
- TCN-201 activity Max. % inhibition (GluN1/GluN2A L777A): 98 ± 1%
- TCN-201 activity nH (GluN1/GluN2A L777A): 1.2
- Kb (GluN1/GluN2A V783L): 2140 nM
- TCN-201 activity Max. % inhibition (GluN1/GluN2A V783W): 95 ± 2%
- TCN-201 activity nH (GluN1/GluN2A V783W): 1.0
- TCN-201 activity Max. % inhibition [2]: 80 ± 2%
- TCN-201 activity nH [2]: 1.9
- TCN-201 activity Max. % inhibition (GluN1/GluN2A V783D): 92 ± 2%
- TCN-201 activity nH (GluN1/GluN2A V783D): 1.2
- Kb (GluN1/GluN2B L783F+F784V): 437 nM
- TCN-201 activity nH (GluN1/GluN2B L783F+F784V; [3]): 1.3
- Kb (GluN1/GluN2B F784V): 1380 nM
- TCN-201 activity nH (GluN1/GluN2B F784V; [3]): 1.2
- Inhibition by 3 μM TCN-201 (GluN1/2A-(2D M1M2M3)): did not reduce inhibition
- TCN-201 activity IC50 (GluN1/2A-(2D S1)): did not affect TCN-201 sensitivity
- TCN-201 activity Max. % inhibition (GluN1/2A-(2D S1)): 97 ± 1%
- TCN-201 activity nH (GluN1/2A-(2D S1)): 1.5
- TCN-201 activity Max. % inhibition (GluN1/GluN2A M788I): 79 ± 3%
- TCN-201 activity nH (GluN1/GluN2A M788I): 1.3
- TCN-201 activity Max. % inhibition (GluN1/GluN2A V783T): 91 ± 1%
- TCN-201 activity nH (GluN1/GluN2A V783T): 1.5
- Inhibition by 3 μM TCN-201 (GluN1/2A-ΔATD): did not reduce inhibition
- TCN-201 activity IC50 (GluN1/GluN2D): did not inhibit and N.E.
- Response, % of control at 10 μM TCN-201 (GluN1/GluN2A L780A): 67% of control at 10 μM TCN-201
- Inhibition by 3 μM TCN-201 (GluN1/2A-(2D ATD)): did not reduce inhibition
SMILES: O=C(NNC(=O)c1ccc(CNS(=O)(=O)c2ccc(F)c(Cl)c2)cc1)c1ccccc1 [TCN-201, 3-chloro-4-fluoro-N-[(4-[(2-(phenylcarbonyl)hydrazino)carbonyl]phenyl)methyl]-benzenesulfonamide]
- TCN-201 activity IC50 (GluN1/2D-(2A S1)): did not introduce TCN-201 sensitivity and N.E.
